Data published in ChEMBL document CHEMBL4118275, “Synthesis of coumarin derivatives and their cytoprotective effects on t-BHP-induced oxidative damage in HepG2 cells” (Bioorg Med Chem Lett, 2018).
Active and inactive are the calls of the source. The calls are words filed in the database; no cut-off is given here.

How the values were obtained:
HepG2 [1] = assay: Cytotoxicity against human HepG2 cells at 10 uM; assay type: cell-based; settings: hepg2, 10 µM
HepG2 [2] = assay: Cytoprotective activity against 100 uM t-BHP-induced oxidative stress in human HepG2 cells assessed as cell viability preincubated for 1 hr followed by t-BHP addition measured after 3 hrs by CCK-8 assay (reference value: 22%); assay type: functional
HepG2 [3] = assay: Cytoprotective activity against 1 mM t-BHP-induced oxidative stress in human HepG2 cells assessed as cell viability preincubated for 1 hr followed by t-BHP addition measured after 3 hrs by CCK-8 assay; assay type: functional
HepG2 [4] = assay: Cytoprotective activity against 100 uM t-BHP-induced cell damage in human HepG2 cells assessed as increase in mitochondrial membrane potential preincubated for 1 hr followed by t-BHP addition measured after 3 hrs by rhodamine 123 staining based fluorescence microscopy; assay type: functional
In short: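 HepG2 cells were pretreated with sample, then exposed to 100 μM t-BHP and stained with Rhodamine 123. Mitochondrial membrane potential was judged from fluorescence microscopy images against untreated control and t-BHP-only cells.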

[5] = Antioxidant activity assessed as DPPH radical scavenging activity measured after 30 mins; assay type: functional
In short: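 DPPH radical scavenging was measured, and activity is given as EC50 in μM.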

SMILES | Activity (HepG2 [1]) | Activity (HepG2 [2]) | Activity (HepG2 [3]) [%] | Activity (HepG2 [4]) | EC50 [5] [nM]
CC1(C)Oc2cc3oc(=O)ccc3cc2CC1O (stereo not given) | Non-Toxic | inactive | – | – | –
CC(C)(OC(=O)/C=C/c1ccc(O)cc1)C1Cc2cc3ccc(=O)oc3cc2O1 (stereo not given) | Non-Toxic | inactive | – | – | –
CC1(C)Oc2ccc3ccc(=O)oc3c2CC1OC(=O)/C=C/c1ccc(O)c(O)c1 (stereo not given) | Non-Toxic | 86% | 39 | Active | 3060
CC1(C)Oc2cc3oc(=O)ccc3cc2CC1OC(=O)/C=C/c1ccc(O)cc1 (stereo not given) | Non-Toxic | inactive | – | – | –
COc1cc(/C=C/C(=O)OC2Cc3c(ccc4ccc(=O)oc34)OC2(C)C)ccc1O (stereo not given) | Non-Toxic | inactive | – | – | –
O=c1c(O)c(-c2ccc(O)c(O)c2)oc2cc(O)cc(O)c12 [QUERCETIN] | – | 62% | – | – | 170
COc1cc(/C=C/C(=O)OC2Cc3c(ccc4ccc(=O)oc34)OC2(C)C)cc(OC)c1OC (stereo not given) | Non-Toxic | inactive | – | – | –
CC(C)(O)C1Cc2c(ccc3ccc(=O)oc23)O1 (stereo not given) | Non-Toxic | inactive | – | – | –
COc1ccc(/C=C/C(=O)OC2Cc3c(ccc4ccc(=O)oc34)OC2(C)C)cc1 (stereo not given) | Non-Toxic | inactive | – | – | –
CC1(C)Oc2ccc3ccc(=O)oc3c2CC1O (stereo not given) [LOMATIN] | Non-Toxic | inactive | – | – | –
CC(C)(O)C1Cc2cc3ccc(=O)oc3cc2O1 (stereo not given) | Non-Toxic | inactive | – | – | –
CC(C)(OC(=O)/C=C/c1ccc(O)cc1)C1Cc2c(ccc3ccc(=O)oc23)O1 (stereo not given) | Non-Toxic | inactive | – | – | –
CC1(C)Oc2ccc3ccc(=O)oc3c2CC1OC(=O)/C=C/c1ccccc1 (stereo not given) | Non-Toxic | inactive | – | – | –
CC1(C)Oc2ccc3ccc(=O)oc3c2CC1OC(=O)/C=C/c1ccc(O)cc1 (stereo not given) | Non-Toxic | inactive | – | – | –
COC(=O)/C=C/c1ccc(O)c(O)c1 [METHYLCAFFEATE] | – | 31% | – | – | 1500
COc1ccc(/C=C/C(=O)OC2Cc3c(ccc4ccc(=O)oc34)OC2(C)C)cc1OC (stereo not given) | Non-Toxic | inactive | – | – | –
